Assay [1] is described as follows: Selectivity index measured as the kb ratio of AMPA to that of NMDA. Put shortly: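 Steady-state selectivity index: Kb at AMPA receptors (rat cortex poly(A)+ RNA oocytes, 10 μM AMPA) divided by Kb at NR1A/2C NMDA receptors (1 μM glycine, 100 μM glutamate), both from oocyte current inhibition at -70 mV.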
Assay [2] deals with Glutamate NMDA receptor (Rattus norvegicus) (UniProt P35439+Q00959+Q00960+Q00961+Q62645+Q8VHN2+Q9R1M7). Nature of the assay: Inhibition of N-methyl-D-aspartate glutamate receptor was measured in oocytes expressing cloned rat brain receptor subunits (NR1A/2C). It is filed as cell-based. The following applies: Oocyte. The procedure, abridged:
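Xenopus oocytes expressing cloned rat NR1A/2C subunits, voltage-clamped at -70 mV. Currents were evoked by 1 μM glycine plus 100 μM glutamate. The apparent dissociation constant (Kb) was calculated from current inhibition assuming simple competitive antagonism, and reported with 95% confidence intervals adjusted to the linear scale.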

Assay [3] has as its target Glutamate receptor ionotropic, AMPA (Rattus norvegicus) (UniProt P19491+P19492+P19493+P19490). Put plainly: Inhibition of Ionotropic glutamate receptor AMPA-preferring non-NMDA receptors was measured in oocytes expressing rat brain poly(A)+ RNA isolated from the cerebral cortex. The note with it: Oocyte. It is filed as cell-based.
The target in assay [4] is Glutamate receptor ionotropic, NMDA 1 (Rattus norvegicus, UniProt P35439). Nature of the assay: Antagonism of N-methyl-D-aspartate glutamate receptor 1 sites using [3H]DCKA as a radioligand.

The text below walks through data of ChEMBL document CHEMBL1130388, “Synthesis of racemic 6,7,8,9-tetrahydro-3-hydroxy-1H-1-benzazepine-2,5-diones as antagonists of N-methyl-d-aspartate (NMDA) and alpha-amino-3-hydroxy-5-methylisoxazole-4-propionic acid (AMPA) receptors” (J Med Chem, 1997).

Turning to `O=c1cc(O)c2c([nH]c1=O)C1CCC2CC1`, the Selectivity index in assay [1] amounted to 300. Further, the Kb in assay [2] stood at 260 nM; in assay [3] it was 79 µM.
For `O=c1cc(O)c2c([nH]c1=O)C1CCC2C1` (stereo unspecified), the Selectivity index in assay [1] turned out to be 75. For the same compound, the Kb in assay [2] came out at 2800 nM.
Consider `CC1Cc2[nH]c(=O)c(=O)cc(O)c2CC1C` (stereo unspecified), for which the Selectivity index in assay [1] was 44. Further, the Kb is 120 nM in assay [2] and 5.3 µM in assay [3].
The IC50 is the concentration needed to halve the response being measured. Low readings indicate greater potency in that assay, high ones weaker potency in that assay. In the case of `O=c1cc(O)c2c([nH]c1=O)C[C@H](Cl)[C@@H](Cl)C2`, in assay [1], the Selectivity index worked out at 19. Also, the Kb came out at 42 nM in assay [2] and 0.78 µM in assay [3]. The IC50 in assay [4] amounted to 130 nM.
For `O=c1cc(O)c2c([nH]c1=O)CCCC2`, the Selectivity index in assay [1] was 31. The Kb in assay [2] was 740 nM; in assay [3], 23 µM.
Regarding `CC1c2c(O)cc(=O)c(=O)[nH]c2C[C@H](Cl)[C@H]1Cl` (stereo partly specified), the Selectivity index in assay [1] was determined as 120. Besides, the Kb stood at 4.1 nM in assay [2] and 0.51 µM in assay [3].
In the case of `CCC1c2c(O)cc(=O)c(=O)[nH]c2C[C@H](Cl)[C@H]1Cl` (stereo partly specified), in assay [1], the Selectivity index was 260. Also, the Kb in assay [2] worked out at 2.8 nM; in assay [3], 0.72 µM.
